In ChEMBL document CHEMBL1142307, “Design, synthesis, and radiosensitizing activities of sugar-hybrid hypoxic cell radiosensitizers” (Bioorg Med Chem, 2008) one finds Ratio and P (partition coefficient) data, which are given here for 9 molecules.

Series [1] in a line: Radiosensitizing activity at hypoxic mouse EMT6/KU cells assessed as enhancement ratio relative to etanidazole. It is filed as functional.
Series [2] is described as follows: Partition coefficient by Shake flask method. The series is classed as physicochemical. To be noted: octanol/water. The gist of the method: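 1 mg compound dissolved in 0.1 M phosphate buffer pH 7.40 as stock; absorbance read at 325 nm before partitioning. 3 mL stock stirred vigorously with phosphate buffer-saturated n-octanol (20–300 mL) at room temperature for 2 h. Aqueous phase absorbance at 325 nm measured after phase separation; P_oct calculated from pre/post absorbance.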

A value given as a limit tells only on which side of the number the result lay.

For the molecule `CC(=O)N[C@H]1[C@H](OCCN(C)C(=O)Cn2ccnc2[N+](=O)[O-])O[C@H](CO)[C@H](O)[C@@H]1O`, the Ratio in series [1] amounted to 1.43. The P (partition coefficient) in series [2] is < 0.01.

For the molecule `CC(=O)OC[C@H]1O[C@@H](OCCN(C)C(=O)Cn2ccnc2[N+](=O)[O-])[C@H](OC(C)=O)[C@@H](OC(C)=O)[C@@H]1OC(C)=O`, in series [1], the Ratio is given as 2.3. The molecule further returned a P (partition coefficient) in series [2] of 0.105.

On to `CN(CCO[C@@H]1O[C@H](CO)[C@H](O)[C@H](O)[C@H]1O)C(=O)Cn1ccnc1[N+](=O)[O-]`, for which the Ratio in series [1] came to 1.4. The P (partition coefficient) in series [2] was < 0.01.

Consider `CN(CCO)C(=O)Cn1ccnc1[N+](=O)[O-]`, for which, in series [1], the Ratio is 1.75. In series [2], this molecule registered a P (partition coefficient) of 0.056.

Take `CN(CCO[C@@H]1O[C@H](CO)[C@@H](O)[C@H](O)[C@H]1O)C(=O)Cn1ccnc1[N+](=O)[O-]`: the Ratio in series [1] is reported as 1.33. In addition, the P (partition coefficient) in series [2] was < 0.01.

On to `CC(=O)OC[C@H]1O[C@@H](OCCN(C)C(=O)Cn2ccnc2[N+](=O)[O-])[C@H](OC(C)=O)[C@@H](OC(C)=O)[C@H]1OC(C)=O`, for which the Ratio in series [1] worked out at 1.63. Also, the P (partition coefficient) in series [2] was 0.0355.

`CC(=O)OC[C@H]1O[C@H](OCCN(C)C(=O)Cn2ccnc2[N+](=O)[O-])[C@@H](OC(C)=O)[C@@H](OC(C)=O)[C@@H]1OC(C)=O`: the Ratio in series [1] is on record as 1.88. Further, the P (partition coefficient) in series [2] came to 0.0697.

On to `CN(CCO[C@H]1O[C@H](CO)[C@@H](O)[C@H](O)[C@@H]1O)C(=O)Cn1ccnc1[N+](=O)[O-]`, for which the Ratio in series [1] is reported as 1.41. The P (partition coefficient) in series [2] was < 0.01.

For the molecule `CC(=O)N[C@H]1[C@H](OCCN(C)C(=O)Cn2ccnc2[N+](=O)[O-])O[C@H](COC(C)=O)[C@H](OC(C)=O)[C@@H]1OC(C)=O`, the Ratio in series [1] was 1.47. Besides, the P (partition coefficient) in series [2] is 0.051.
